# Screening results as filed in PubChem BioAssay.
# Most compounds without a hit are left out; they make up all but 2.9% or so of the library.
# Dynein cargo inh = dynein cargo transport inhibition; 3617.4 mouse cells, GR-EGFP nuclear translocation imaging; test concentration mostly 20 µM; stimulated with dexamethasone, 1 µM; hits give low values; z-score, hits read low; actives 0.47% (n = 220,000); AID 1381;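 active = plate z-score of nuclear minus cytoplasmic receptor signal below a set negative limit, without overly bright fluorescence or cell loss, cut at about -3.5 in these data, passing the limit was not always enough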;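 note: z-score of nuclear minus cytoplasmic ring GR-EGFP intensity difference per well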
#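 Medium: Induction medium lacking tetracycline, stripped serum | Probe or stimulus: 1.0 µM final dexamethasone stimulus | Schedule: 48 h induction, then 1 h compound, then 30 min agonist, 37 °C | Signal: Automated 10x imaging of fixed Hoechst-stained cells | Evaluation: Per-cell GR-EGFP intensity, nucleus versus surrounding cytoplasmic ring, well-averaged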
# ATG4B inh = blocks human ATG4B protease cleavage of LC3 substrate | inhibition, % at 8.33 µM | ATG4B cleavage of LC3-PLA2, NBD-HPC fluorescence, 1 h | actives 0.51% (n = 340,000) | Q9Y4P1; in the data active = inhibition above about 40%
# Target sequence (Q9Y4P1 whole entry, looked up): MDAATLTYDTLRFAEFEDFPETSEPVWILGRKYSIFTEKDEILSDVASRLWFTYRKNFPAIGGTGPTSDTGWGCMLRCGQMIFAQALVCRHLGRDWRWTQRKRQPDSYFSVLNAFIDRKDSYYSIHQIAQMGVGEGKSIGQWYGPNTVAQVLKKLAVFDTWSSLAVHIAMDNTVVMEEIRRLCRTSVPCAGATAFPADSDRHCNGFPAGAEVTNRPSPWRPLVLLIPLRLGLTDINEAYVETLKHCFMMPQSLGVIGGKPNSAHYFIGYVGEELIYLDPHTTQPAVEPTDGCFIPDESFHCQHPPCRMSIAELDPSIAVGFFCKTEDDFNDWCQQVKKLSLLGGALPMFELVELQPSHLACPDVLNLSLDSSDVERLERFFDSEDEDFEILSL
# MEKK2mut PB1 HTS = signal of MEK5 binding to mutant human MEKK2 PB1 domain. actives 0.35% (n = 290,000). percent response, % at 10 µM. bead flow cytometry, Alexa488-MEK5 binding to MEKK2 mutant; in the data active = percent response above about 24%, passing the limit was not always enough
# B2AR ag = human beta-2 adrenergic receptor agonism by FAP. Am2.2-beta2AR cells, FAP receptor internalization, flow cytometry. response, % (no concentration beside the values). actives 0.43% (n = 340,000);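 active = response above a set limit, near 3 SD of response in nonfluorescent compounds, cut at about 42% in these data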
# MEKK2wt PB1 HTS = raises or lowers MEK5 binding to wildtype human MEKK2 PB1 domain. Q9Y2U5. bead flow cytometry, Alexa488-MEK5 binding to MEKK2 WT; actives lie on both sides. binding response (% of control), % at 10 µM. actives 1.1% (n = 290,000). AID 1531; in the data active = binding response below about 67% or above about 130%
# MEKK3 PB1 HTS = raises or lowers MEK5 binding to the human MEKK3 PB1 domain; actives 1.4% (n = 290,000); binding response (% of control), % at 10 µM; bead-based flow cytometry, Alexa488-MEK5 binding to MEKK3; actives lie on both sides; 0 = blocked by unlabeled MEK5, 100 = vehicle;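 active = binding response more than 3 SD above or below the average of its plate-row segment, actives on both sides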;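 note: Alexa488 bead fluorescence after subtracting the streptavidin-only scavenger bead signal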
# MEKK2wt confirm = raises or lowers MEK5 binding to wildtype human MEKK2, retest; shares compounds with MEKK3 PB1 HTS; bead flow cytometry, Alexa488-MEK5 binding to MEKK2 WT; actives lie on both sides; AID 1892; binding response (% of control), % at 10 µM; actives 2.4% (n = 5,900); in the data active = binding response below about 16% or above about 210%; inactive = in between
# MEKK2mut-MEK5 = signal of MEK5 binding to mutant human MEKK2, retest; actives 2% (n = 5,900); shares compounds with MEKK3 PB1 HTS; percent response, % at 10 µM; bead flow cytometry, Alexa488-MEK5 binding to MEKK2 mutant; in the data active = percent response mostly above about 71%, no sharp cut-off; inactive = mostly below about 38%;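 note: higher means compound restores mutant binding toward wildtype level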
# MEKK3-MEK5 inh = confirmation of inhibitors of MEK5 binding to human MEKK3 | bead flow cytometry, Alexa488-MEK5 binding to MEKK3; hits give low values | actives 1.8% (n = 5,900) | binding response (% of control), % at 10 µM | shares compounds with MEKK3 PB1 HTS;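 active = binding response below 72% of control, or above a set upper limit, though filed actives all read lower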;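 note: 100% = DMSO only wells and 0% = binding blocked by excess unlabeled MEK5; lower values mean stronger disruption of MEK5 binding to MEKK3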
# * = called active by the depositor; i = inactive; x = no result shown; [ ] = dose if it differs, or a comment.
SMILES,Dynein cargo inh,ATG4B inh,MEKK2mut PB1 HTS,B2AR ag,MEKK2wt PB1 HTS,MEKK3 PB1 HTS,MEKK2wt confirm,MEKK2mut-MEK5,MEKK3-MEK5 inh
N/C(=N\OC(=O)c1ccc([N+](=O)[O-])cc1)c1ccc(Br)cc1,x,6.3,4.0,2.6,105.0,102.0,x,x,x
Cc1nn(Cc2ccc(Cl)cc2)c(C)c1NC(=O)CSc1n[nH]c(C)c1[N+](=O)[O-],0.0545,-11.8,0.0,-3.9,112.0,142.0*,108.0,1.0,104.0
O=C(NCc1ccccc1)c1ccc(Cn2cc(C(F)(F)F)ccc2=O)cc1,-0.421,13.6,-6.0,-4.8,100.0,100.0,x,x,x
CCC(O)(Cc1ccccn1)Cc1ccccn1,x,-5.4,x,-6.9,x,x,x,x,x
O=C(O)c1cc(S(=O)(=O)N2CCCCC2)ccc1N1CCOCC1,x,0.1,x,-9.5,x,x,x,x,x
Cc1cc2ccccc2n1CCNC(=O)c1ccccc1,-0.2,-0.4,-33.0,-2.5,75.0,66.0*[inhibitor],30.0,-32.0,59.0*
O=C(O)/C=C/c1ccc(S(=O)(=O)Nc2ccc(OCc3ccccc3)cc2)cc1,-0.272,6.0,-22.0,3.6,84.0,73.0*[inhibitor],92.0,-2.0,97.0
Cc1ccc(CCN2CC(C(=O)NCCCN3CCCCCC3)CC2=O)cc1 (stereo not drawn),-0.335,-12.8,21.0,-5.2,138.0*,95.0,119.0,5.0,100.0
O=C(CN(c1ccc(Cl)cc1)S(=O)(=O)c1ccccc1)N/N=C/c1ccco1,0.513,-0.8,2.0,-5.5,96.0,105.0,x,x,x
CC(=O)C1(C)C(=O)N(c2ccc(C)cc2)C(=O)N1c1ccc(C)cc1 (stereo not drawn),x,-2.2,x,9.7,x,x,x,x,x
CC1Cc2cc(/C=C3/SC(=S)NC3=O)ccc2O1 (stereo not drawn),0.359,-10.2,3.0,9.1,102.0,105.0,x,x,x
COc1ccc(-c2[nH]c(-c3ccc(C)cc3)nc2SCC(=O)Nc2nccs2)cc1,-0.0798,9.8,0.0,-3.5,106.0,134.0*,109.0,5.0,103.0
COc1ccc([N+](=O)[O-])cc1NC(=O)CSc1nncn1-c1ccccc1,-1.33,-3.5,55.0*,-17.3,105.0,107.0,102.0,0.0,104.0
Cc1cc(C(=O)COC(=O)C2=NNC(=O)CC2)c(C)n1-c1cccc(C(F)(F)F)c1,-1.2,-13.5,0.0,-0.6,101.0,101.0,x,x,x
CSc1ncnc2c1ccn2CC(=O)Nc1ccc(C)c(C)c1,x,-4.4,x,-8.1,x,x,x,x,x
COCC(COS(N)(=O)=O)Cc1ccccc1 (stereo not drawn),x,6.7,4.0,-0.9,139.0*,105.0,107.0,7.0,108.0
COc1ccc(NC(=O)CCC(=O)N2CCC(c3ccccc3)=N2)cc1S(=O)(=O)N1CCCCC1,x,3.8,x,0.7,x,x,x,x,x
COc1ccccc1CNC(=O)CSc1ccc(C(=O)Nc2ccccc2OC)cc1[N+](=O)[O-],-0.00215,-1.4,0.0,-12.4,106.0,123.0,x,x,x
NS(=O)(=O)c1cccc(NC(=O)CN2CCc3ccccc32)c1,0.0895,-16.4,18.0,-7.3,21.0*[inhibitor],98.0,84.0,-18.0,90.0
CC(CCc1ccc(O)cc1)NCc1ccc(Br)cc1 (stereo not drawn),x,2.6,2.0,11.9,110.0,107.0,x,x,x
O=C(N1CCN(c2cccc(Cl)c2)CC1)C1(c2cccs2)CCOCC1,1.34,-8.2,0.0,-10.0,97.0,75.0,x,x,x
C[C@H](CO)N1C[C@H](C)[C@@H](CN(C)S(=O)(=O)c2ccccc2)Oc2ccc(NS(=O)(=O)c3cn(C)cn3)cc2C1=O,x,-7.4,x,-1.4,x,x,x,x,x
CC(=O)Nc1ccc2nc(-c3ccc(Br)o3)[nH]c2c1,0.32,-13.3,-3.0,-6.5,63.0*[inhibitor],66.0*[inhibitor],104.0,9.0,104.0
Cc1ccc(SCCNC(=O)/C=C/c2ccc([N+](=O)[O-])cc2)cc1,0.859,37.3,-7.0,-1.8,1.0*[inhibitor],0.0*[inhibitor],99.0,3.0,102.0
O=c1c2cc(Cl)ccc2[nH]c(=S)n1Cc1ccccn1,-0.29,-5.2,0.0,-17.9,103.0,151.0*,106.0,-2.0,102.0
SMILES,Dynein cargo inh,ATG4B inh,MEKK2mut PB1 HTS,B2AR ag,MEKK2wt PB1 HTS,MEKK3 PB1 HTS,MEKK2wt confirm,MEKK2mut-MEK5,MEKK3-MEK5 inh
O=C(CNC(=O)c1ccccc1)N/N=C/c1ccccc1Cl,-0.669,-1.6,1.0,-1.6,112.0,129.0*,96.0,0.0,100.0
O=C1Cc2ccccc2Sc2cc(OCCCN3CCCCC3)ccc21,0.423,-2.5,1.0,3.6,108.0,75.0*[inhibitor],118.0,-1.0,99.0
CC1(C)Cc2nc(N3CCCC3)c(C#N)cc2CO1,0.586,-1.0,2.0,1.1,117.0,129.0*,99.0,-7.0,101.0
c1ccc(CN2CCN(CCCNc3ccc4nnc(-c5ccccc5)n4n3)CC2)cc1,-1.04,-21.8,24.0*,19.4,132.0,114.0,161.0,38.0,111.0
Cc1ccc(S(=O)(=O)N2CCCCC2)cc1NC(=O)CSc1nncn1-c1ccccc1,0.279,-6.5,107.0*,-5.5,x,95.0,107.0,7.0,104.0
CC(=O)Nc1ccc(Nc2c3c4c(cccc4n(C)c2=O)C(=O)c2ccccc2-3)cc1,1.98,-16.8,-5.0,-15.7,90.0,83.0,x,x,x
COc1ccc(-c2cn3cc([N+](=O)[O-])ccc3n2)cc1OC,-0.465,-5.8,-1.0,-5.0,90.0,75.0*[inhibitor],112.0,11.0,107.0
CNC(=S)N/N=C/c1ccccc1Cl,-0.714,-5.4,0.0,5.4,108.0,142.0*,102.0,-1.0,102.0
O=C(NN1C(=O)c2cc(Br)ccc2NC1c1cc(Br)cc(Br)c1O)c1ccncc1 (stereo not drawn),-0.0251,10.0,1.0,3.2,100.0,133.0*,97.0,-1.0,98.0
CCc1cccc(C)c1N(C(=O)Cn1c(=O)[nH]c2ccccc21)C(C)COC (stereo not drawn),0.572,-15.7,24.0*,1.6,114.0,111.0,99.0,-3.0,100.0
Cc1cc(C)c2sc(N(CCCN(C)C)C(=O)c3ccc(Br)s3)nc2c1,0.984,3.1,28.0,37.5,189.0*,114.0,204.0,54.0,111.0
c1cc(OCCCN2CCCCC2)ccc1CN1CCCCC1,x,4.6,33.0*,-15.1,190.0*,113.0,139.0,31.0,106.0
CCN(CC)S(=O)(=O)c1ccc(-c2cc(C(=O)OC)sc2C(F)(F)F)cc1,0.626,-5.3,23.0,6.5,126.0,130.0*,106.0,2.0,100.0
